Assay outcomes deposited in PubChem BioAssay by several laboratories.
Furin inh = inhibitors of human furin; P09958; purified furin, fluorogenic substrate cleavage; inhibition, % at 20 µM or 30 µM; hit rate 0.061% among 220,000; in the data active = inhibition above about 25%
m-calpain inh = calpain II (pig) inhibition; purified calpain II, fluorogenic peptide substrate, 30 min; inhibition, % at 16 µM; hit rate 0.37% among 220,000; AID 1236;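 active = inhibition above about 50%, limit read from the data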
thrombin 1536 = inhibitors of human thrombin. P00734. hit rate 0.26% among 220,000. alpha-thrombin, Boc-VPR-AMC fluorogenic substrate cleavage. inhibition, % at 5 µM;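 active = inhibition at or above 40%; inactive = inhibition below 40%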
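Assay system: human alpha-thrombin enzyme. Reagent: Boc-VPR-AMC substrate, 15 µM final. Compound dosing: one concentration per compound, 5 µM, with 0.2% DMSO. Incubation: room-temperature reaction. Technique: AMC fluorescence, 355/460 nm. Measure: % inhibition relative to enzyme controls and enzyme-free blanks.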
FXIIa inh = factor XIIa (human) inhibition; purified FXIIa, Boc-QGR-AMC fluorogenic substrate, 2 h; inhibition, % at 5 µM; hit rate 0.3% among 220,000; in the data active = inhibition above about 40%
hK5 inh = kallikrein 5 (human) inhibition. recombinant hK5, fluorogenic AMC substrate cleavage. Q9Y337. inhibition, % at 5 µM. hit rate 0.59% among 210,000;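 active = inhibition of 40% or more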
FXIa inh 1536 = blocks human coagulation factor XIa protease activity | P03951 | hit rate 0.14% among 220,000 | AID 798 | purified FXIa, Boc-Glu-Ala-Arg-AMC fluorogenic substrate | inhibition, % at 5 µM;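 active = inhibition of at least 40%; inactive = inhibition below 40%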;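 also: fluorescence of freed AMC excited at 355 nm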
Target sequence (P03951 19-387 limits assumed): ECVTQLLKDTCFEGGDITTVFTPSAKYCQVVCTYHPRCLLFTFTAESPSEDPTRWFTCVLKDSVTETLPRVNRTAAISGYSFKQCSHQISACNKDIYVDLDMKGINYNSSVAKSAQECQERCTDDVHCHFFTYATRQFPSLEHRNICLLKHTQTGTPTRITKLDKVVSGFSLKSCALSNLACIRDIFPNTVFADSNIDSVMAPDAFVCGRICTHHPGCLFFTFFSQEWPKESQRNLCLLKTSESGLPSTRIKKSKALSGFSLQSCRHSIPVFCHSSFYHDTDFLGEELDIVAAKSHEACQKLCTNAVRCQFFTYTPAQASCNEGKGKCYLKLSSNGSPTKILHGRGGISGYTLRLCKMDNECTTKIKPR
Target sequence (P03951 388-625 limits assumed): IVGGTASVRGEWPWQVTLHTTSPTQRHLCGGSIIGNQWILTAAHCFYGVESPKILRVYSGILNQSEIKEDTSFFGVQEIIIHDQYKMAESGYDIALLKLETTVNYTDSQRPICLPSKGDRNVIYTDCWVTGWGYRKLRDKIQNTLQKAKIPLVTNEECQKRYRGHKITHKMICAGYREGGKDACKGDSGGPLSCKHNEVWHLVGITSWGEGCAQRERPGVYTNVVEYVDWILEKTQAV
Hits are given with their value; - = inactive; . = no result given. In the library only some 1.4% were active in any assay of this set; here they are far more common.

SMILES	Furin inh	m-calpain inh	thrombin 1536	FXIIa inh	hK5 inh	FXIa inh 1536
Cn1nnnc1SCC(=O)N1CCN(S(=O)(=O)c2ccc(Cl)cc2)CC1	-	-	-	-	-	-
CCCc1nc(SCC(=O)N2CCCc3ccccc32)c2c(=O)n(C)c(=O)n(C)c2n1	-	62	-	-	-	-
Cn1c(=O)c2c(SCC(=O)N3CCCc4ccccc43)nc(CC(C)(C)C)nc2n(C)c1=O	-	-	-	-	-	-
CCCN(CCC)C(=S)NC(=O)c1ccc(-c2ccccc2)cc1	-	50.3	-	-	-	-
O=C(C1CCCN(S(=O)(=O)c2cccc3nsnc23)C1)N1CCCCCC1 (stereo not given)	-	-	-	-	.	-
CC(=O)c1c(N2CCN(c3ccccc3)CC2)nc(=S)n(-c2ccccc2)c1C	-	-	-	-	-	-
FC(F)(F)c1cc(-c2ccccc2)nc2nc(N3CCOCC3)sc12	-	-	-	-	-	-
CC(C)[C@H](NC(=O)c1ccco1)C(=O)OCC(=O)Nc1ccccc1OC(F)F	-	-	-	-	54	-
O=C(CCN1C(=O)/C(=C/c2ccc3c(c2)OCO3)SC1=S)Nc1ccccc1	-	58	-	-	-	-
O=C(Nc1ccc(F)cc1)/C(Cl)=C/c1ccccc1	-	-	-	-	-	-
CCC(=O)Nc1ccc(C(=O)CSc2nc3ccccc3cc2CC)cc1	-	-	104.4	-	59.6	-
CCN(CC)c1ccc(NC(=O)c2nc3nc(C)cc(C(F)F)n3n2)cc1	-	-	-	-	48	-
Cn1c(NCCc2ccccc2)cc(=O)n(C)c1=O	-	-	-	77	-	-
O=C1c2cccc3cccc(c23)C(=O)N1OS(=O)(=O)c1ccc(Cl)cc1	-	-	-	-	-	-
O=C(NCc1ccco1)C1CCN(C(=O)c2cc3sccc3n2Cc2ccc(Cl)cc2)CC1	-	57	-	-	-	-
O=C(COC(=O)COc1ccccc1Cl)Nc1ccccc1OC(F)F	-	-	-	100	-	-
O=C(O)[C@@H](c1ccccc1)N1Cc2ccccc2C1=O	-	-	-	-	48.6	-
CCCCN(CC)CCNC(=O)CNC(=O)Cn1ccc2ccccc2c1=O	-	52	-	-	-	-
CC(=O)c1ccc(N2C(=O)C3C(C2=O)C(C(=O)c2ccc(Cl)cc2)N2CCCC32)cc1 (stereo not given)	-	-	-	-	41.6	-
O=C1CC(c2ccccc2Cl)c2c(sc3c(=O)[nH]c(CCl)nc23)N1 (stereo not given)	-	-	-	-	-	-
COc1ccc2c(c1)nc(NCCCO)n2Cc1ccccc1	-	-	-	-	-	-
Cc1cccc(Nc2cc(=O)[nH]c(=O)[nH]2)c1C	-	-	-	45.5	-	-
COc1ccc(NS(=O)(=O)c2cc(OC)ccc2NC(=O)c2cc(C)oc2C)cc1	-	-	-	-	-	-
S=C(Nc1ccc(Cl)cc1)Nc1ccc2cn[nH]c2c1	-	-	-	-	-	-
COc1ccccc1-c1cc(C(=O)NCc2cccs2)no1	-	-	-	-	-	-
SMILES	Furin inh	m-calpain inh	thrombin 1536	FXIIa inh	hK5 inh	FXIa inh 1536
O=C(OCC(=O)c1ccc(Cl)s1)c1ccc2ccccc2n1	-	-	-	42.7	-	-
COc1cc(CNc2ccc(O)cc2)cc(Br)c1OCc1ccccc1	-	64	-	-	.	-
O=C(Nc1ccc(F)cc1)Nc1cc(OCC(F)(F)F)cc(OCC(F)(F)F)c1	-	-	-	55	-	-
Cc1ccc(C2=NN(S(=O)(=O)c3ccccc3)C(c3ccccc3O)C2)cc1 (stereo not given)	-	-	-	103	-	-
CCOC(=O)c1nnn(CC(=O)NC(=O)Nc2ccc(F)cc2)c1C(=O)OCC	-	-	-	-	-	-
CC(C(=O)Oc1ccc2c(c1)OCO2)N1C(=O)c2ccccc2C1=O (stereo not given)	-	-	-	57	-	-
Cc1ccc(SCc2[nH]nc3c2C2(CCSCC2)C(C#N)=C(N)O3)cc1	-	-	-	-	-	-
O=C(c1cc2cc([N+](=O)[O-])ccc2s1)N1CCOCC1	-	-	-	-	-	-
Cc1ccc(C(=O)c2no[n+]([O-])c2C(=O)c2ccc(C)cc2)cc1	-	-	-	-	-	-
